Activity calls are given as the source filed them. No cut-off for these calls is given here.
Legend:
MCF7 [1] = assay: Cell cycle arrest in human MCF7 cells assessed as accumulation at S phase at 2 uM measured after 48 hrs by propidium iodide staining based flow cytometry (reference value: 25.34 %); assay type: functional
PC-3 = assay: Antiproliferative activity against human PC-3 cells assessed as cell growth inhibition measured after 72 hrs by MTT assay; assay type: functional, cell-based; settings: PC-3, 72 h
In short: (§1)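 Cells seeded at 3000 exponentially growing cells/well and incubated 12 h at 37 °C. Medium then replaced with fresh medium containing graded compound concentrations for 72 h; 5-FU positive control. MTT (5 mg/mL solution) added for 4 h, formazan dissolved in DMSO, absorbance read at 570 nm (reference 630 nm). Relative percentage inhibition of viable cells calculated; IC50 reported as mean ± standard deviation.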

MDA-MB-231 [2] = assay: Antiproliferative activity against human MDA-MB-231 cells assessed as growth inhibition measured after 72 hrs by MTT assay; assay type: functional, cell-based; settings: MDA-MB-231, 72 h; in short: as §1
MDA-MB-231 [3] = assay: Induction of apoptosis in human MDA-MB-231 cells assessed as early apoptotic cells at 9 uM measured after 48 hrs in presence of cdc25c inhibitor, NSC663284 by AnnexinV-FITC/PI staining based flow cytometry (reference value: 7.4%); assay type: functional
MDA-MB-231 [4] = assay: Induction of apoptosis in human MDA-MB-231 cells assessed as increase in cleaved caspase 9 protein expression at 3 to 9 uM measured after 48 hrs by western blot analysis; assay type: functional, cell-based; settings: dose 3-9 µM
In short: (§2)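 MCF-7 and MDA-MB-231 breast cancer cells treated 48 h with a concentration series, then lysed for protein. SDS-PAGE on 5–15% gels, transfer to nitrocellulose. Blocked 2 h in 5% nonfat milk/PBS-0.1% Tween 20, primary antibodies overnight at 4 °C, biotin-conjugated secondary 1 h. X-ray film detection with densitometric quantification.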

MDA-MB-231 [5] = assay: Cell cycle arrest in human MDA-MB-231 cells assessed as accumulation at G2/M phase at 6 uM measured after 48 hrs by propidium iodide staining based flow cytometry (reference value: 15.46 %); assay type: functional
MCF7 [6] = assay: Induction of apoptosis in human MCF7 cells assessed as increase in cleaved caspase 7 protein expression at 1 to 4 uM measured after 48 hrs by western blot analysis; assay type: functional, cell-based; settings: dose 1-4 µM; in short: as §2
MCF7 [7] = assay: Anticancer activity against human MCF7 cells assessed as inhibition of cell growth measured after 72 hrs by MTT assay; assay type: functional, cell-based; settings: MCF7, 72 h; in short: as §1
MDA-MB-231 [8] = assay: Inhibition of PI3K/AKT signalling pathway in human MDA-MB-231 cells assessed as downregulation of 85ap-PI3K expression at 3 to 9 uM measured after 48 hrs by Western blot analysis; assay type: cell-based; settings: dose 3-9 µM
In short: (§3)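 After 48 h exposure to compound at several concentrations, cells collected and proteins extracted. SDS-PAGE on 5–15% gels, transfer to nitrocellulose, blocking 2 h in 5% nonfat milk in PBS/0.1% Tween 20, primary antibodies overnight at 4 °C, biotin-conjugated secondary 1 h. Detection on X-ray film; band densitometry.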

SW-620 = assay: Antiproliferative activity against human SW-620 cells assessed as cell growth inhibition measured after 72 hrs by MTT assay; assay type: functional, cell-based; settings: SW-620, 72 h; in short: as §1
MCF7 [9] = assay: Induction of apoptosis in human MCF7 cells assessed as early apoptotic cells at 1 uM measured after 48 hrs by Annexin V-FITC/propidium iodide staining based flow cytometric analysis (reference value: 3 %); assay type: functional
MDA-MB-231 [10] = assay: Induction of DNA damage in human MDA-MB-231 cells assessed as increase in ATM protein expression at 3 to 9 uM measured after 48 hrs by western blot analysis; assay type: functional, cell-based; settings: dose 3-9 µM
In short: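 Cells exposed to graded concentrations for 48 h, then proteins extracted. Run on SDS-PAGE (5–15% gels) and transferred to nitrocellulose. Blocked 2 h in 5% nonfat milk in PBS/0.1% Tween 20, primary antibody overnight at 4 °C, biotin-conjugated secondary 1 h. Visualized on X-ray film with densitometric quantitation; three independent experiments.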

MCF7 [11] = assay: Induction of mitochondrial membrane potential loss in human MCF7 cells assessed as red fluorescence intensity at 1 uM measured after 48 hrs by JC1 staining-based flow cytometry analysis (reference value: 91.9%); assay type: functional
MCF7 [12] = assay: Inhibition of PI3K/AKT signalling pathway in human MCF7 cells assessed as downregulation of 85ap-PI3K expression at 1 to 4 uM measured after 48 hrs by Western blot analysis; assay type: cell-based; settings: dose 1-4 µM; in short: as §3
MCF7 [13] = assay: Induction of apoptosis in human MCF7 cells assessed as late apoptotic cells at 1 uM measured after 48 hrs by Annexin V-FITC/propidium iodide staining based flow cytometric analysis (reference value: 0.6 %); assay type: functional
MDA-MB-231 [14] = assay: Cell cycle arrest in human MDA-MB-231 cells assessed as accumulation at S phase at 3 uM measured after 48 hrs by propidium iodide staining based flow cytometry (reference value: 35.54 %); assay type: functional
MDA-MB-231 [15] = assay: Induction of G2/M phase cell cycle arrest in human MDA-MB-231 cells assessed as upregulation of p-cdc25c protein expression at 9 uM measured after 48 hrs in presence of cdc25c inhibitor, NSC663284 by western blot analysis; assay type: functional, cell-based
MDA-MB-231 [16] = assay: Induction of apoptosis in human MDA-MB-231 cells assessed as increase in cleaved PARP protein expression at 3 to 9 uM measured after 48 hrs by western blot analysis; assay type: functional, cell-based; settings: dose 3-9 µM; in short: as §2
MCF7 [17] = assay: Cell cycle arrest in human MCF7 cells assessed as accumulation at G2/M phase at 1 uM measured after 48 hrs by propidium iodide staining based flow cytometry (reference value: 0.01 %); assay type: functional
MDA-MB-231 [18] = assay: Induction of G2/M phase cell cycle arrest in human MDA-MB-231 cells assessed as upregulation of p-cdc25c at ser216 residue protein expression at 9 uM measured after 48 hrs by western blot analysis; assay type: functional, cell-based
MDA-MB-231 [19] = assay: Cell cycle arrest in human MDA-MB-231 cells assessed as accumulation at G1 phase at 3 uM measured after 48 hrs by propidium iodide staining based flow cytometry (reference value: 46.28%); assay type: functional
MDA-MB-231 [20] = assay: Induction of apoptosis in human MDA-MB-231 cells assessed as increase in cleaved caspase 7 protein expression at 9 uM measured after 48 hrs in presence of cdc25c inhibitor, NSC663284 by western blot analysis; assay type: functional, cell-based
In short: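 Four arms per cell line: untreated, test compound, 0.3 µM NSC663284 alone, and combination. Proteins harvested after 48 h and resolved by SDS-PAGE on 5–15% gels, transferred to nitrocellulose. Blocked 2 h in milk/PBS-Tween, primary antibodies overnight at 4 °C, biotin-conjugated secondary. Read on X-ray film with densitometry.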

MCF7 [21] = assay: Induction of apoptosis in human MCF7 cells assessed as increase in Noxa protein expression at 1 to 4 uM measured after 48 hrs by western blot analysis; assay type: functional, cell-based; settings: dose 1-4 µM; in short: as §2
MCF7 [22] = assay: Cell cycle arrest in human MCF7 cells assessed as accumulation at G2/M phase at 4 uM measured after 48 hrs by propidium iodide staining based flow cytometry (reference value: 0.01 %); assay type: functional
MDA-MB-231 [23] = assay: Inhibition of colony formation in human MDA-MB-231 cells incubated for 24 hrs followed by medium removal and measured after 7 days by crystal violet staining based assay; assay type: functional, cell-based; settings: dose 3-9 µM
In short: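 Cells seeded at 1 × 10³ per well in six-well plates and left overnight. Compound (DMSO solution) given in fresh medium for 24 h, then medium removed and plates grown another 7 days. Colonies washed with PBS, fixed in 4% paraformaldehyde 30 min, stained with 0.1% crystal violet 30 min, photographed and counted.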

IC50 (PC-3): 2210 nM
IC50 (MDA-MB-231 [2]): 391 nM
IC50 (MCF7 [7]): 476 nM
IC50 (SW-620): 6620 nM
Compound: C[C@H]1O[C@@H](n2cnc3c(N)nc(F)nc32)[C@H](O)[C@H]1OCP(=O)([O-])[O-].[Na+].[Na+]
Activity (MCF7 [1]): 38.69%
Activity (MDA-MB-231 [3]): 5.1%
Activity (MDA-MB-231 [4]): Active
Activity (MDA-MB-231 [5]): 28.54%
Activity (MCF7 [6]): Active
inhibition (MDA-MB-231 [8]): Active
Activity (MCF7 [9]): 15.5%
Activity (MDA-MB-231 [10]): Active
Activity (MCF7 [11]): 90.9%
inhibition (MCF7 [12]): Active
Activity (MCF7 [13]): 4.6%
Activity (MDA-MB-231 [14]): 34.82%
Activity (MDA-MB-231 [15]): inactive
Activity (MDA-MB-231 [16]): Active
Activity (MCF7 [17]): 16.26%
Activity (MDA-MB-231 [18]): Active
Activity (MDA-MB-231 [19]): 44.13%
Activity (MDA-MB-231 [20]): inactive
Activity (MCF7 [21]): Active
Activity (MCF7 [22]): 26.15%
inhibition (MDA-MB-231 [23]): Dose-Dependent Effect
